Among the data in ChEMBL document CHEMBL4014281, “Design, synthesis and biological evaluation of gentiopicroside derivatives as potential antiviral inhibitors” (Eur J Med Chem, 2017) are inhibition, Activity and IC50 values, retold here.

Activity calls are given as the source filed them. The rule behind the calls is not given here.

Data set [1] concerns Hepatitis C virus. Kind of data set: Antiviral activity against HCV pseudoparticle harboring HCV envelope protein E1 and E2 assessed as inhibition of pseudoparticle entry into human Huh7 cells at 1 uM measured after 3 days by Bright-Glo luciferase reporter gene assay relative to control. Type of data set: functional, Hepacivirus hominis. As to conditions: Huh-7, 72 h. Summed up: (§1)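 HCV pseudoparticle entry screen with each compound at 1 µM and 5 µM in 1% DMSO. DMSO-only wells set maximum entry (negative control); echinocystic acid served as the entry-blocking positive control.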
On the technique in general: A reporter such as luciferase makes a cellular process visible.

The test system of data set [2] is Hepatitis C virus. The experiment in a line: Antiviral activity against HCV pseudoparticle harboring HCV envelope protein E1 and E2 assessed as inhibition of pseudoparticle entry into human Huh7 cells at 5 uM measured after 3 days by Bright-Glo luciferase reporter gene assay relative to control. Type of data set: functional, Hepacivirus hominis. As to conditions: Huh-7, 72 h. Summed up:
as §1

Data set [3] deals with Influenza A virus (A/WSN/1933(H1N1)). The experiment in a line: Antiviral activity against Influenza A virus (A/WSN/1933(H1N1)) infected in MDCK cells assessed as reduction in virus-induced cytopathic effect at 50 uM after 40 hrs by CellTiter-Glo assay. It is filed as functional, cell-based. In a few lines: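 Single-concentration screen: overnight-seeded MDCK cells were infected (MOI 0.1) in DMEM/1% FBS with […] TPCK-trypsin, compound at 1% final DMSO. CellTiter-Glo read-out after 40 h. Oseltamivir positive control; triplicate experiments, standard deviations shown.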

Data set [4] has as its system MDCK. Kind of data set: Cytotoxicity against MDCK cells at 50 uM after 40 hrs by CellTiter-Glo assay. It is filed as cell-based, Canis lupus familiaris. As to conditions: dog. In a few lines:
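Uninfected MDCK cells grown overnight, then cultured 40 h in 1% FBS medium with test compound (50 μM in screen). Viability read by CellTiter-Glo luminescence. DMSO as negative control. Triplicate experiments, standard deviations shown.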
For orientation: ATP-based viability assays read luminescence as a measure of living cells.

The test system of data set [5] is Hepatitis C virus. Kind of data set: Antiviral activity against HCV pseudoparticle harboring HCV envelope protein E1 and E2 assessed as inhibition of pseudoparticle entry into human Huh7 cells measured after 3 days by Bright-Glo luciferase reporter gene assay. Type of data set: functional. As to conditions: Hepacivirus hominis.
The test system of data set [6] is Influenza A virus (A/WSN/1933(H1N1)). Kind of data set: Antiviral activity against Influenza A virus (A/WSN/1933(H1N1)) infected in MDCK cells assessed as reduction in virus-induced cytopathic effect at 50 uM by microscopic method. It is filed as functional, cell-based. Summed up: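 CPE in compound-treated infected MDCK wells was inspected directly by light microscopy, with DMSO-treated infected wells as comparator.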
For orientation: Protection from cytopathic effect is a common read-out in antiviral testing.

Data set [7] is described as follows: Antiviral activity against Influenza A virus (A/WSN/1933(H1N1)) infected in MDCK cells assessed as reduction in virus-induced cytopathic effect after 40 hrs by CellTiter-Glo assay. It is filed as functional, cell-based. In a few lines:
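MDCK cells were seeded and incubated overnight, then infected (MOI 0.1) in DMEM with 1% FBS, […] TPCK-trypsin and compound dose series at 1% final DMSO. Cell viability was read by CellTiter-Glo luminescence after 40 h. IC50 is the concentration giving 50% inhibition of viral replication; oseltamivir was the positive control.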

As to `C=C[C@@H]1C2=CCOC(=O)C2=CO[C@H]1O[C@@H]1O[C@H](CO)[C@@H](O)[C@H](O)[C@H]1O` [GENTIOPICROSIDE], the inhibition (commonly how much of the control response was suppressed) at 1 µM in data set [1] stood at 0.6%. Also, the inhibition at 5 µM in data set [2] turned out to be 2.1%.
In the case of `C=C[C@@H]1C2=CCOC(=O)C2=CO[C@H]1O[C@@H]1O[C@H](CSC)[C@@H](O)[C@H](O)[C@H]1O`, in data set [1], the inhibition at 1 µM was determined as 14.9%. The inhibition at 5 µM in data set [2] amounted to 21%. The outcome in data set [3] was Active. Also, the Activity result in data set [4] is “Non-Toxic”.
The like results for `C=C[C@@H]1C2=CCOC(=O)C2=CO[C@H]1O[C@@H]1O[C@H](CO)[C@@H](N=[N+]=[N-])[C@H](O)[C@H]1O` were, in that order, 0.2%, 0.4%, “Active” and “Non-Toxic”.
Turning to `C=C[C@@H]1C2=CCOC(=O)C2=CO[C@H]1O[C@@H]1O[C@H](COC(=O)c2ccccc2)[C@@H](F)[C@H](OC(=O)c2ccccc2)[C@H]1OC(=O)c1ccccc1`, the result in data set [3] was Active. Moreover, the Activity entry in data set [4] is reported as “Non-Toxic”.
On to `C=C[C@@H]1C2=CCOC(=O)C2=CO[C@H]1O[C@@H]1O[C@H](CO)[C@@H](S)[C@H](O)[C@H]1O`, for which the inhibition at 1 µM in data set [1] came to 5.6%. In data set [2], the inhibition at 5 µM is 18.6%.
The like results for `C=C[C@@H]1C2=CCOC(=O)C2=CO[C@H]1O[C@@H]1O[C@H](COC(=O)c2ccccc2)[C@@H](N=[N+]=[N-])[C@H](OC(=O)c2ccccc2)[C@H]1OC(=O)c1ccccc1` were, in that order, 0.1% and 4.7%.
Consider `C=C[C@@H]1C2=CCOC(=O)C2=CO[C@H]1O[C@@H]1O[C@H](CF)[C@@H](OC(C)=O)[C@H](OC(C)=O)[C@H]1OC(C)=O`, for which, in data set [1], the inhibition at 1 µM turned out to be 1.1%. For the same molecule, the inhibition at 5 µM in data set [2] was 7.8%.
For the molecule `C=C[C@@H]1C2=CCOC(=O)C2=CO[C@H]1O[C@@H]1O[C@H](COC(=O)c2ccccc2)[C@@H](SC(C)=O)[C@H](OC(=O)c2ccccc2)[C@H]1OC(=O)c1ccccc1`, the inhibition at 1 µM in data set [1] was 0.2%. Also, the inhibition at 5 µM in data set [2] was determined as 45.1%. Moreover, the inhibition entry in data set [5] was “Dose-dependent effect”.
On to `C=C[C@@H]1C2=CCOC(=O)C2=CO[C@H]1O[C@@H]1O[C@H](COC(=O)c2ccccc2)[C@@H](O)[C@H](OC(=O)c2ccccc2)[C@H]1OC(=O)c1ccccc1`, for which, in data set [1], the inhibition at 1 µM was 0.7%. Besides, in data set [2], the inhibition at 5 µM amounted to 8.1%.
Take `C=C[C@@H]1C2=CCOC(=O)C2=CO[C@H]1O[C@@H]1O[C@H](COC(=O)c2ccccc2)[C@@H](OS(C)(=O)=O)[C@H](OC(=O)c2ccccc2)[C@H]1OC(=O)c1ccccc1`: the inhibition at 1 µM in data set [1] is 38.2%. Further, the inhibition at 5 µM in data set [2] was 40.4%. For the same molecule, in data set [5], the inhibition entry was “Dose-dependent effect”. For the same molecule, the outcome in data set [6] and in data set [3] was Active. For the same molecule, the IC50 (as a rule, the midpoint of a concentration-inhibition curve) in data set [7] came out at 39.5 µM. The Activity result in data set [4] is reported as “Non-Toxic”.
As to `C=C[C@@H]1C2=CCOC(=O)C2=CO[C@H]1O[C@@H]1O[C@H](COC(c2ccccc2)(c2ccccc2)c2ccccc2)[C@@H](O)[C@H](O)[C@H]1O`, the Activity result in data set [4] was “Toxic”.
On to `C=C[C@@H]1C2=CCOC(=O)C2=CO[C@H]1O[C@@H]1O[C@H](CNC(C)=O)[C@@H](OC(C)=O)[C@H](OC(C)=O)[C@H]1OC(C)=O`, for which, in data set [1], the inhibition at 1 µM was 9.1%. Moreover, the inhibition at 5 µM in data set [2] turned out to be 8.8%.
Take `C=C[C@@H]1C2=CCOC(=O)C2=CO[C@H]1O[C@@H]1O[C@H](CSC)[C@@H](OC(C)=O)[C@H](OC(C)=O)[C@H]1OC(C)=O`: the outcome in data set [3] was Active. Moreover, the Activity result in data set [4] was “Non-Toxic”.
Turning to `C=C[C@@H]1C2=CCOC(=O)C2=CO[C@H]1O[C@@H]1O[C@H](COC(=O)c2ccccc2)[C@H](F)[C@H](OC(=O)c2ccccc2)[C@H]1OC(=O)c1ccccc1`, the inhibition at 1 µM in data set [1] was 0.1%. Besides, the inhibition at 5 µM in data set [2] worked out at 0.2%.
Take `C=C[C@@H]1C2=CCOC(=O)C2=CO[C@H]1O[C@@H]1OC(COC(=O)c2ccccc2)=C[C@H](OC(=O)c2ccccc2)[C@H]1OC(=O)c1ccccc1`: in data set [1], the inhibition at 1 µM is 0.5%. Moreover, in data set [2], the inhibition at 5 µM is 40.3%. Also, the inhibition result in data set [5] is “Dose-dependent effect”. Also, the IC50 in data set [7] came out at 44 µM. Moreover, the result in data set [3] was Active. For the same molecule, the Activity entry in data set [4] was “Non-Toxic”.
Regarding `CC1(C)CC[C@]2(C(=O)O)[C@H](O)C[C@]3(C)C(=CC[C@@H]4[C@@]5(C)CC[C@H](O)C(C)(C)[C@@H]5CC[C@]43C)[C@@H]2C1`, in data set [1], the inhibition at 1 µM was 30.7%. Also, in data set [2], the inhibition at 5 µM came to 69.6%.
Consider `C=C[C@@H]1C2=CCOC(=O)C2=CO[C@H]1O[C@@H]1O[C@H](CO)[C@H](F)[C@H](O)[C@H]1O`, for which, in data set [1], the inhibition at 1 µM was 0.7%. Moreover, the inhibition at 5 µM in data set [2] worked out at 13.3%. In addition, in data set [7], the IC50 was 45.2 µM. In data set [3], the result was Active. Further, the Activity result in data set [4] is reported as “Non-Toxic”.
In the case of `C=C[C@@H]1C2=CCOC(=O)C2=CO[C@H]1O[C@@H]1O[C@H](CO)[C@@H](F)[C@H](O)[C@H]1O`, the inhibition at 1 µM in data set [1] turned out to be 0.9%. Further, the inhibition at 5 µM in data set [2] was determined as 45.9%. Moreover, the inhibition entry in data set [5] is “Dose-dependent effect”.
As for `CCOC(=O)C1=C[C@@H](OC(CC)CC)[C@H](NC(C)=O)[C@@H](N)C1` [OSELTAMIVIR], in data set [7], the IC50 was found to be 33.6 µM.
`C=C[C@@H]1C2=CCOC(=O)C2=CO[C@H]1O[C@@H]1O[C@H](CNC(C)=O)[C@@H](O)[C@H](O)[C@H]1O`: in data set [1], the inhibition at 1 µM was determined as 0.2%. Also, in data set [2], the inhibition at 5 µM amounted to 11.2%.
As for `C=C[C@@H]1C2=CCOC(=O)C2=CO[C@H]1O[C@@H]1O[C@H](CF)[C@@H](O)[C@H](O)[C@H]1O`, in data set [1], the inhibition at 1 µM came to 0.3%. Besides, the inhibition at 5 µM in data set [2] came out at 1%.
The like results for `C=C[C@@H]1C2=CCOC(=O)C2=CO[C@H]1O[C@@H]1O[C@H](COC(=O)c2ccccc2)[C@H](N=[N+]=[N-])[C@H](OC(=O)c2ccccc2)[C@H]1OC(=O)c1ccccc1` were, in that order, 0.2% and 17.9%.
With `C=C[C@@H]1C2=CCOC(=O)C2=CO[C@H]1O[C@@H]1O[C@H](CS)[C@@H](O)[C@H](O)[C@H]1O`, the inhibition at 1 µM in data set [1] was 0.2%. In addition, the inhibition at 5 µM in data set [2] came out at 0.1%. For the same molecule, the result in data set [3] was Active. The Activity entry in data set [4] is “Non-Toxic”.
For the molecule `C=C[C@@H]1C2=CCOC(=O)C2=CO[C@H]1O[C@@H]1O[C@H](COC(=O)c2ccccc2)[C@H](SC(C)=O)[C@H](OC(=O)c2ccccc2)[C@H]1OC(=O)c1ccccc1`, in data set [1], the inhibition at 1 µM is 9.5%. Moreover, the inhibition at 5 µM in data set [2] is 26.6%.
Consider `C=C[C@@H]1C2=CCOC(=O)C2=CO[C@H]1O[C@@H]1O[C@H](CSC(C)=O)[C@@H](OC(C)=O)[C@H](OC(C)=O)[C@H]1OC(C)=O`, for which, in data set [1], the inhibition at 1 µM came to 30.4%. Further, the inhibition at 5 µM in data set [2] worked out at 21.7%. Also, in data set [3], the result was Active. Moreover, the Activity result in data set [4] was “Non-Toxic”.
On the same counts, the results for `C=C[C@@H]1C2=CCOC(=O)C2=CO[C@H]1O[C@@H]1O[C@H](CO)[C@H](N=[N+]=[N-])[C@H](O)[C@H]1O` are 11.7%, 23.3%, “Active” and “Non-Toxic”.
As to `C=C[C@@H]1C2=CCOC(=O)C2=CO[C@H]1O[C@@H]1O[C@H](CO)[C@H](S)[C@H](O)[C@H]1OC(=O)c1ccccc1`, the inhibition at 1 µM in data set [1] worked out at 0.3%. The inhibition at 5 µM in data set [2] amounted to 4.5%.
